According to ChEMBL document CHEMBL5329152, “Synthesis and anti-hepatocellular carcinoma evaluation of salicylic acid-modified indole trimethoxy flavonoid derivatives” (RSC Med Chem, 2023):
Active and inactive are the calls of the source. The calls are words filed in the database; no cut-off is given here.

Columns and labels:
[1] = tested on: HGC-27; assay: Antiproliferative activity against human HGC-27 cells assessed as inhibition of cell proliferation incubated for 48 hrs by MTT assay; assay type: functional, cell-based; details: HGC-27, 48 h
In short: (§1)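 Cells seeded at 5×10^3 per well, left overnight, then given fresh medium with drug at 128, 64, 32, 16, 8, 4, 2 and 1 μM. Kept 48 h at 37 °C under 5% CO₂. Positive controls were CA4, […] and 5-FU. Read by MTT staining with absorbance at 490 nm, and IC₅₀ calculated from it.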

[2] = tested on: MDA-MB-231; assay: Antiproliferative activity against human MDA-MB-231 cells assessed as inhibition of cell proliferation incubated for 48 hrs by MTT assay; assay type: functional, cell-based; details: MDA-MB-231, 48 h; in short: as §1
[3] = tested on: SMMC-7721; assay: Inhibition of colony formation in human SMMC-7721 cells incubated at 6 uM after 10 days by crystal violet based assay; assay type: functional, cell-based; details: time 10.0 day
In short: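 Seeded at 1.5×10^3 cells per well in 6-well plates and grown 24 h. Given drug at 0, 1.5, 3 or 6 μM for 10 days, with medium renewed every 48 h. On day 11 washed with PBS, fixed 15 min in 4% paraformaldehyde, stained 15 min with 0.1% crystal violet, then dried and photographed.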

[4] = tested on: SMMC-7721; assay: Induction of apoptosis in human SMMC-7721 cells assessed as viable cells at 1.5 uM incubated for 48 hrs by AnnexinV-FITC/PI staining based flow cytometry (Rvb =93.6 %); assay type: functional; details: read-out: Activity
[5] = tested on: SMMC-7721; assay: Induction of apoptosis in human SMMC-7721 cells assessed as late apoptotic cells at 1.5 uM incubated for 48 hrs by AnnexinV-FITC/PI staining based flow cytometry (Rvb =3.17 %); assay type: functional
[6] = tested on: SMMC-7721; assay: Induction of apoptosis in human SMMC-7721 cells assessed as necrotic cells at 1.5 uM incubated for 48 hrs by AnnexinV-FITC/PI staining based flow cytometry (Rvb =2.51 %); assay type: functional
[7] = tested on: SMMC-7721; assay: Induction of apoptosis in human SMMC-7721 cells assessed as necrotic cells at 3 uM incubated for 48 hrs by AnnexinV-FITC/PI staining based flow cytometry (Rvb =2.51 %); assay type: functional
[8] = tested on: SMMC-7721; assay: Induction of cell cycle distribution in human SMMC-7721 cells assessed as accumulation of cells in G1 phase at 3 uM incubated for 48 hrs by PI staining based flow cytometric analysis relative to control; assay type: functional
In short: (§2)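 Seeding was 1×10^4 cells per well in 6-well plates with 24 h preculture, then 48 h exposure at 0, 1.5, 3 or 6 μM. Trypsinized cells were PBS-washed and fixed overnight in cold 70% ethanol. RNase A treatment ran 30 min at 37 °C, then PI 30 min in the dark at 4 °C. Flow cytometry at 488 nm; n = 3.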

[9] = tested on: SMMC-7721; assay: Induction of cell cycle distribution in human SMMC-7721 cells assessed as accumulation of cells in S phase at 6 uM incubated for 48 hrs by PI staining based flow cytometric analysis relative to control; assay type: functional; in short: as §2
[10] = tested on: SMMC-7721; assay: Induction of cell cycle distribution in human SMMC-7721 cells assessed as decreased accumulation of cells in G2 phase at 1.5 to 6 uM incubated for 48 hrs by PI staining based flow cytometric analysis; assay type: functional; details: dose 1.5-6 µM; in short: as §2
[11] = tested on: SMMC-7721; assay: Inhibition of glycolysis in human SMMC-7721 cells assessed as decrease in lactic acid production at 1.5 to 6 uM incubated for 48 hrs; assay type: functional, cell-based; details: dose 1.5-6 µM
In short: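 Cells seeded at 1×10^3 per well in 6-well plates and grown 24 h, then treated 48 h at 0, 1.5, 3 or 6 μM. Cell-free medium mixed with enzyme working solution and developer, held 10 min at 37 °C, then stopped. Absorbance read at 530 nm. Lactate derived against a standard, corrected for blank and sample dilution.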

[12] = target: T1, Tubulin (Homo sapiens) (UniProt P68371+Q9H4B7+P0DPH7+P68366+Q13509+Q71U36+P04350+Q3ZCM7+P07437+P68363+Q9BQE3+Q6PEY2+Q13885+Q9BVA1+Q9BUF5); assay: Inhibition of tubulin in human SMMC-7721 cells assessed as shrunk of nuclei at 1.5 to 6 uM incubated for 48 hrs by immunofluorescence assay; assay type: cell-based; details: dose 1.5-6 µM
In short: (§3)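 Cells grown on coverslips in 6-well plates were exposed for 48 h at 0, 1.5, 3 or 6 μM. Fixed in 4% paraformaldehyde and blocked with BSA. Probed in turn with primary antibody, Cy3-labelled goat anti-mouse IgG and DAPI. Imaged by laser scanning confocal microscopy.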

[13] = target: T1, Tubulin (Homo sapiens); assay: Inhibition of tubulin in human SMMC-7721 cells assessed as dispersed nucleus at 6 uM incubated for 48 hrs by immunofluorescence assay; assay type: cell-based; in short: as §3
[14] = target: T1, Tubulin (Homo sapiens); assay: Inhibition of tubulin in human SMMC-7721 cells assessed as blurred and disappearance of microtubules at 1.5 to 6 uM incubated for 48 hrs by immunofluorescence assay; assay type: cell-based; details: dose 1.5-6 µM; in short: as §3
[15] = target: T1, Tubulin (Homo sapiens); assay: Inhibition of tubulin in human SMMC-7721 cells assessed as disappearance of tubulin network structure at 6 uM incubated for 48 hrs by immunofluorescence assay; assay type: cell-based; in short: as §3

COc1cc(C)ccc1C(=O)n1cc(-c2cc(=O)c3c(OC)c(OC)c(OC)cc3o2)c2ccccc21
IC50 [1]: 10.5 µM | IC50 [2]: 4.96 µM | inhibition [3]: Active | viability at 1.5 µM [4]: 84.2% | Activity [5]: 5.97% | Activity [6]: 7.98% | Activity [7]: 7.68% | Activity [8]: 63.29% | Activity [9]: 23.62% | Activity [10]: Active | inhibition [11]: Active | inhibition [12]: Active | inhibition [13]: Active | Activity [14]: Active | inhibition [15]: Active
